Source: PubChem BioAssay (several laboratories)
SENP1 inh = human SENP1 catalytic domain inhibitors, primary screen, biochemical, FRET, uHTS; inhibition, % at 10 µM; recombinant SENP1 catalytic domain, CyPet-SUMO1-YPet FRET cleavage; 360,000 compounds, 0.21% hits;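 active = inhibition at least 30% at 10 µM, raw YFP signal under a set limit, fluorescence ratio 0.5 to 1.5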
Target sequence (Q9P0U3 419-644 limits assumed): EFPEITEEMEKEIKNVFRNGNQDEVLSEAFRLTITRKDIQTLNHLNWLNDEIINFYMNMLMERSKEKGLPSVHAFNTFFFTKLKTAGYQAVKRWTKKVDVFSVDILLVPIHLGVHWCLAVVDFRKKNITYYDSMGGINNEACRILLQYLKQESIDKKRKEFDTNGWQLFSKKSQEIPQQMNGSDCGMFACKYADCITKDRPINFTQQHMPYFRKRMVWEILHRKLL
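Material: hSENP1 catalytic domain, recombinant; medium: Tris pH 8 with BME, BSA, NP40 and catalase; compound: single concentration of 10 µM compound, 0.5% DMSO final; technique: FRET read of cyan and yellow fluorescence; timing: 50 min enzyme reaction, room temperature, light-protected; reagent: SFCypet-SUMO1-SFYpet substrate at 25 nM; control set: no-enzyme low, enzyme-DMSO high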
CTSL1 counter = Fasciola hepatica cathepsin L1 inhibitors, primary screen, counter-screen for PFM18AAP inhibitor project, biochemical, QFRET, fluorogenic peptide substrate; recombinant F. hepatica cathepsin L1, Z-Leu-Arg-MCA fluorescence; inhibition, % at 5.96 µM; 300,000 compounds, 0.49% hits; AID 1906, 2009;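 active = inhibition above the mean of all tested compounds plus 3 SD, set per screening campaign, cut at about 17% in these data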
FXN GAA850 act = FXN promoter activators, primary screen, cell-based, luciferase luminescence, HEK293 lucGAA850. HEK293 lucGAA850 FXN promoter luciferase reporter, 24 h; percent of 10 µM SAHA response. activation, % at 6 µM. 360,000 compounds, 0.56% hits. AID 540364, 2011;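 active = activation above the average of all compounds screened plus 3 SD, cutoff fixed separately per campaign, cut at about 7.5% in these data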
PfM18AAP inh = PfM18AAP inhibitors, malaria aminopeptidase, primary screen, biochemical, QFRET, recombinant enzyme. 290,000 compounds, 1.2% hits. H-Glu-NHMec fluorogenic cleavage. inhibition, % at 7.35 µM;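 active = inhibition above the campaign mean inhibition over all tested compounds plus 3 SD, cut at about 28% in these data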
HDAC3 inhib = HDAC3 deacetylase inhibitors, primary screen, biochemical, fluorescence, cell-free homogeneous; recombinant HDAC3, fluorogenic peptide/trypsin coupled; Histone deacetylase 3 (Homo sapiens), O15379; 320,000 compounds, 0.15% hits; inhibition, % at 8.3 µM; in the data active = inhibition above about 26%, passing the limit was not always enough
Target sequence (O15379 whole entry, looked up): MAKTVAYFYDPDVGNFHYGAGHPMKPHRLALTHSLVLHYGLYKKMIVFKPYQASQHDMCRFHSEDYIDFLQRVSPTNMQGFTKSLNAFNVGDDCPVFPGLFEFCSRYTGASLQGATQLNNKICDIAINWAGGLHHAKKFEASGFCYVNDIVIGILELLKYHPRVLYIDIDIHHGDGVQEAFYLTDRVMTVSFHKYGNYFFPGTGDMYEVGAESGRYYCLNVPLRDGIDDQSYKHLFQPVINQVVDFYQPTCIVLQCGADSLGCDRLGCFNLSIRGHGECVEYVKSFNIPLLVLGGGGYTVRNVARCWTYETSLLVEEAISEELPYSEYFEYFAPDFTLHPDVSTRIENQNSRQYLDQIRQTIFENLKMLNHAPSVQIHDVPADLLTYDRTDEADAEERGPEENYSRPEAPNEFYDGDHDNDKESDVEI
AHR activator = AHR activators, primary screen, cell-based, luminescence, luciferase reporter, human; AID 2796, 2010; 320,000 compounds, 2.5% hits; activation, % at 5 µM; AHR-responsive luciferase reporter cells; Aryl hydrocarbon receptor (Homo sapiens), P35869; in the data active = activation above about 47%
GAA30 FXN cntr = GAA30 FXN promoter activators, confirmation, counter-screen for GAA850 frataxin promoter activator project, cell-based, luminescence, HEK293, lucGAA30, triplicate. shares compounds with FXN GAA850 act. 1,900 compounds, 66% hits. HEK293 lucGAA30 FXN promoter luciferase, 24 h; DMSO = 0%, 5 µM ipriflavone = 100%. activation, % at 6 µM;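 active = mean activation above the mean of solvent-only control wells plus 3 SD, cut at about 22% in these data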;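 note: counterscreen of GAA850 promoter hits where activity marks nonselective or luminescence artifacts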
FXN GAA850 conf = FXN GAA850 promoter activators in reporter cells, confirmation, cell-based, luminescence, HEK293 lucGAA850, triplicate. shares compounds with FXN GAA850 act. HEK293 lucGAA850 FXN promoter luciferase reporter, 24 h; 100% = activation by SAHA. activation, % at 6 µM. 1,900 compounds, 86% hits;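 active = mean activation above a set limit taken from the primary screen, cut at about 8% in these data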
Hits are given with their value; 0 = inactive; ? = inconclusive; - = no result shown. This is a sample that favours compounds with a hit; in the whole collection about 4.2% have one here.

SMILES	SENP1 inh	CTSL1 counter	FXN GAA850 act	PfM18AAP inh	HDAC3 inhib	AHR activator	GAA30 FXN cntr	FXN GAA850 conf
O=C(COC(=O)c1ccco1)Nc1ccc(N2CCOCC2)cc1	0	-	0	-	-	-	-	-
O=C(NCCN1CCOCC1)c1cc2sccc2n1Cc1ccc(F)cc1	0	0	8.8	0	0	0	0	8.3
COCCNC(=O)C1CCCN(C(=O)c2ccc(SC(F)(F)F)cc2)CC1 (centres undefined)	0	-	0	-	-	-	-	-
COc1ccc(OC)c(/C=N/n2c(COc3ccccc3)n[nH]c2=S)c1	0	-	0	0	0	-	-	-
Cc1cc2c(cc1S(=O)(=O)CCC(=O)N(C)Cc1ccccc1)OCC(=O)N2	0	0	0	0	0	0	-	-
CCCn1c(SCc2ccc(Cl)cc2)nc2c1c(=O)[nH]c(=O)n2C	0	0	9.3	0	0	0	0	15
CCOC(=O)c1cnc(SCc2ccc(C)cc2)nc1N	0	0	7.8	0	0	0	86	27
O=Nc1c(-c2ccccc2)n(O)[n+]([O-])c1-c1ccccc1	0	-	8.9	-	-	-	75	36
O=C(NCCN1CCOCC1)c1cc(-c2cccs2)on1	0	0	17	0	0	62	116	55
O=C(Nc1ccc(N2CCOCC2)c(Cl)c1)c1ccc([N+](=O)[O-])o1	0	-	11	0	-	-	118	56
CC(OC(=O)C1CC1)C(=O)Nc1cc(Cl)cc(Cl)c1 (centres undefined)	0	-	0	-	0	0	-	-
Cc1ccc(NC(=O)NN2CCOCC2)cc1	0	0	0	0	0	0	-	-
O=C1COc2ccc(C(=O)CCl)cc2N1	0	0	9.8	0	0	0	202	0
C/C=C/c1cccc(-c2nc(C(=O)NC3Cc4ccccc4C3)cc3c2[C@@H](CCO)N(C(C)=O)C3)c1	0	-	-	-	-	-	-	-
CCOc1ccccc1C(=O)NCC(=O)N(C)CC(=O)Nc1ccc(N2CCOCC2)cc1	0	-	0	-	-	-	-	-
CC(C)CN(C(=O)COC(=O)c1ccc(Br)o1)c1c(N)n(Cc2ccccc2)c(=O)[nH]c1=O	0	0	0	-	0	0	-	-
CCCC(=O)N(c1ccc2oc(C)c(C(C)=O)c2c1)S(=O)(=O)c1ccc(C(=O)O)cc1	0	0	0	0	0	0	-	-
Nn1c(SCC(=O)N2CCCC2)nnc1-c1cccs1	0	-	0	-	-	-	-	-
O=C1c2ccccc2C(=O)N1OCc1cccc(Cl)c1	0	0	0	0	0	0	-	-
COC(=O)CN1C(c2cccc(Cl)c2)=Nc2ccc(Cl)cc2C1c1ccccc1 (centres undefined)	0	0	8.5	0	0	0	39	15
Cc1cc(NC(=O)C(C)Oc2ccc(Cl)cc2Cl)no1 (centres undefined)	0	0	0	0	0	0	-	-
COc1ccc(CNC(=O)c2c(-c3cc(Cl)c(OC)c(Cl)c3)noc2C)cc1	0	0	10	0	0	0	0	11
O=C(COC(=O)c1cccnc1)c1ccc(Cl)cc1	0	0	11	0	0	0	22	0
C=C(C)CSc1nncn1/N=C/c1ccc(OC)cc1	0	0	11	0	0	0	102	34
CCC(NC(=O)C1C2C=CC(C2)C1C(=O)O)c1ccc(C)cc1 (centres undefined)	0	0	0	0	0	0	-	-
SMILES	SENP1 inh	CTSL1 counter	FXN GAA850 act	PfM18AAP inh	HDAC3 inhib	AHR activator	GAA30 FXN cntr	FXN GAA850 conf
Nc1c(C(=O)c2ccccc2)oc2ccc([N+](=O)[O-])cc12	0	0	8.3	0	0	0	99	35
C=CCn1c(C)cc(C(=O)CN2NS(=O)(=O)c3ccccc3C2=O)c1C	0	0	7.7	0	?	0	0	32
COC(=O)[C@]12C(=O)C(C)=C(O)[C@@]1(C)C(C)=CC1[C@@]34CC[C@@H](OC(C)=O)C(C)(C)C3C(C[C@]12C)OC4=O (some centres undefined)	0	0	8.8	-	0	0	0	0
CCc1ccc(NC(=O)NNC(=O)c2cc3ccccc3cc2O)cc1	0	0	0	0	0	0	-	-
CC(=O)c1ccc(NC(=O)/C(=C\c2ccco2)NC(=O)c2ccco2)cc1	0	0	0	0	0	0	-	-
O=C(Nc1nnc(SCc2ccc(F)cc2)s1)C1CC(=O)N(Cc2ccccc2)C1 (centres undefined)	0	0	11	0	0	0	25	12
CC(C)OP(=O)(c1ccc(N(C)C)cc1)C(O)c1ccc(C(C)C)cc1 (centres undefined)	0	0	11.5	0	0	0	29.2	13.2
CCCNC(=O)c1oc2ccc3c(c2c1C)C(=O)CC(C)(C)O3	0	0	7.9	0	0	0	107.1	35.6
Nc1c(-c2ccccc2)cnc2c(-c3ccccc3)cnn12	0	0	8.4	0	0	0	90.5	35.0
Cc1ccc(CNc2ncnc3c2cnn3C2CCCCO2)cc1 (centres undefined)	0	-	0	-	-	-	-	-
Fc1ccc(-c2csc3ncnc(Nc4ccc(N5CCOCC5)cc4)c23)cc1	0	0	11.6	0	0	0	0	11.3
COc1ccc(/C=C2\SC(N3CCCCC3)=NC2=O)cc1OC	0	0	9.5	0	0	0	29	21
Cc1ccc(Nc2ncccc2C(N)=O)cc1[N+](=O)[O-]	0	0	10.4	0	0	0	100.1	27.0
CC(C)=CCC/C(C)=C/COc1ccc2ccc(=O)oc2c1	0	0	0	0	0	0	-	-
COc1nc(N)nc(NC(=O)c2cccs2)c1N=O	0	50	16	-	0	0	0	31
Cc1ccnc(NC(=O)C2CC(=O)N(Cc3ccccc3)C2)c1 (centres undefined)	0	0	0	-	0	0	-	-
O=C(CCCOc1ccc(Cl)cc1Cl)n1nnc2ccccc21	0	0	0	0	0	0	-	-
CCOc1ccc(C(C)=O)cc1COC(=O)c1ccccc1C(=O)N(C)Cc1ccccc1	0	-	9.5	-	-	-	0	15.0
Cc1sc(NC(=O)c2ccccc2)c(C#N)c1-c1ccccc1	0	0	10.8	0	0	0	111.4	38.0
